Hits are enriched below; roughly 1.5% of the tested compounds scored in any of these assays.
EBI2 antag: EBI2 (human) antagonism; inhibition, % at 5 µM; AID 651636; P32249; 360,000 tested, 0.81% active; EBI2 beta-arrestin recruitment, luminescence, 7a,25-OHC stimulated; in the data active = inhibition above about 38%;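 note: enzyme fragment complementation signal reports receptor beta-arrestin coupling in cells; 0% = agonist plus DMSO wells and 100% = wells without agonist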
CXCR6 block: CXCR6 (human) receptor inhibition. CHO-K1 PathHunter CXCR6 beta-arrestin, luminescence. inhibition, % at 20 µM. 360,000 tested, 0.36% active. AID 602244; in the data active = inhibition above about 34%, passing the limit was not always enough;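 note: antagonist mode with CXCL16 agonist at 10 nM final; 0% = 10 nM CXCL16 with DMSO and 100% = unstimulated wells without agonist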
APJ antagonist: APJ receptor antagonism. AID 2521. CHO-K1 APJ beta-arrestin complementation, luminescence. 330,000 tested, 0.32% active. P35414. inhibition, % at 20 µM;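 active = inhibition above about 40% at 20 µM, limit read from the data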;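 note: cells challenged with 10 nM apelin-13 agonist together with compound; plate controls were apelin-13 plus DMSO wells for no effect and DMSO wells lacking apelin-13 for full effect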
Target sequence (P35414 whole entry, looked up): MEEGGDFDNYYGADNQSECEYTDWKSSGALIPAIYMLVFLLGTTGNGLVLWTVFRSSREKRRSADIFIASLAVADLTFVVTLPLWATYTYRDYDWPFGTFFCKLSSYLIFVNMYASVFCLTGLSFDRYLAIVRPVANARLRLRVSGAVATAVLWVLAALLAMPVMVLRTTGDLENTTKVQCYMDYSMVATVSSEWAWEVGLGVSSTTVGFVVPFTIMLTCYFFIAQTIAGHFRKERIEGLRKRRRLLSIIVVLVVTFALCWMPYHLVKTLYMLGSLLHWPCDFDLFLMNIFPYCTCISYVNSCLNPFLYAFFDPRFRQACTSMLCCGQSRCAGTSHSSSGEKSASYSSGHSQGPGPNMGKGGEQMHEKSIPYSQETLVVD
APJ ag: APJ receptor agonism; P35414; CHO-K1 APJ PathHunter beta-arrestin, luminescence; 0% DMSO wells, 100% apelin; activation, % at 20 µM; 330,000 tested, 0.11% active; AID 2520;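 active = activation more than six SD over the plate average, tested at 20 µM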;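 note: 0% = DMSO alone and 100% = apelin-13 at 10 nM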
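Material: CHO-K1 APJ beta-arrestin complementation cell line; Input: cell density 1000 per well; Incubation: compound stimulation 90 min at 25 °C, detection 60 min; Signal: luminescence from split beta-galactosidase complementation, Galacton Star/Emerald II substrate; Controls: DMSO-only wells as negative, 10 nM Apelin-13 as positive control.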
CCR6 antagonist: blocks CCL20-driven beta-arrestin recruitment at human CCR6 | P51684 | CHO-K1 CCR6 PathHunter beta-arrestin, luminescence, CCL20-stimulated | inhibition, % at 20 µM | 340,000 tested, 0.49% active;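 active = compounds whose inhibition of the agonist-driven luminescence signal at 20 µM reaches about 50%, limit read from the data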;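 note: cells stimulated with CCL20 at 14 nM final; plate controls were DMSO with CCL20 for no effect and DMSO without agonist for full effect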
APJ ag confirm: confirmation of human APJ apelin receptor agonists; 310 tested, 10% active; shares compounds with APJ ag; activation, % at 20 µM; AID 2764; CHO-K1 APJ PathHunter beta-arrestin, luminescence;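 active = activation above 40%, taking the highest of four retests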;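 note: plate controls were DMSO wells for no effect and apelin-13 at 10 nM for full effect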
APJ antag conf: APJ receptor antagonism confirmation. shares compounds with APJ antagonist. APJ beta-arrestin recruitment, luminescence, antagonist mode. inhibition, % at 20 µM. 950 tested, 66% active. AID 2766; in the data active = inhibition above about 50%
CXCR6 antag conf: CXCR6 antagonism confirmation, single concentration; shares compounds with CXCR6 block; CHO-K1 CXCR6 PathHunter beta-arrestin, luminescence; inhibition, % at 20 µM; 700 tested, 65% active;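 active = mean inhibition over four retests above 40%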;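 note: receptor stimulated with 10 nM CXCL16 agonist; beta-galactosidase fragment complementation upon beta-arrestin recruitment to receptor; plate controls were CXCL16 plus DMSO for no effect and DMSO without CXCL16 for full effect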
Starred values were filed as active, the others as inactive; . = no result given.

SMILES	EBI2 antag	CXCR6 block	APJ antagonist	APJ ag	CCR6 antagonist	others
CCN1C(=O)C(=Cc2ccc(N3CCOCC3)o2)C(=O)N(CC)C1=S	-12	-1	27	-8	14
CC(=Nc1c(C)n(C)n(-c2ccccc2)c1=O)c1c(O)n(Cc2ccccc2)c(=O)[nH]c1=O	-3	9	12	-3	-4
CCN(CC)P(=O)(c1nccn1C)N(CC)CC	-8	3	10	-3	5
CCOC(=O)c1c(NS(=O)(=O)c2ccccc2)n(CCCOC)c2nc3ccccc3nc12	8	18	50*	-7	60*	APJ antag conf=9
Cc1cc(OC(C)C(=O)NCC(O)c2ccccc2)c2c3c(c(=O)oc2c1)CCC3 (configuration not stated)	7	5	-10	-4	21
CCCSc1nc(O)c(CC)c(=O)n1C(C)CC (configuration not stated)	-15	-3	13	60*	-7	APJ ag confirm=62*
CCOC(=O)[C@]12Cc3cc(Cl)ccc3[C@H]1N(C1CCCCC1)C(=O)c1cc(OC)ccc12	77*	42*	.	.	.	CXCR6 antag conf=47*
COC(=O)C(O)(c1ccc(N(C)C(=O)c2ccc(Cl)c(Cl)c2)cc1)C(F)(F)F (configuration not stated)	12	1	-9	-1	18
O=C1C(=O)c2ccccc2-c2ccccc21	-60	22	-3	37*	34	APJ ag confirm=42*
Cc1sc(-n2c(C)cc(C=C3C(=O)NC(=O)NC3=O)c2C)c(C#N)c1C	.	.	9	11*	1	APJ ag confirm=21
Cc1cccc(N=Nc2ccc(N(C)C)cc2)c1	18	18	11	-3	27
NC(N)=N/N=C/c1ccc(N(c2ccccc2)c2ccccc2)cc1	-8	-13	-20	40*	15	APJ ag confirm=30
Cc1cccc(C)c1-n1nnnc1C(c1cccs1)N1CCC(n2c(=O)[nH]c3ccccc32)CC1 (configuration not stated)	13	14	.	.	.
CSCc1nnc2n1-c1ccc(Cl)cc1C(c1ccccc1)=NC2	0	5	0	0	0
C=C(C=O)C[C@@H]1C[C@H](O)C2OC3C[C@]4(C)OC5/C=C\CC6OC7C(CC=CCC6OC5CCCC4OC3CC2O1)OC1CC2OC3CC(=O)OC3C[C@@H](C)C[C@@]2(C)OC1C[C@@H]7C (some centres not stated)	.	.	-12	21*	47	APJ ag confirm=19
CCSP1(=S)N=C(N2CCOCC2)C(C#N)=C2CCCN21 (configuration not stated)	-4	6	16	0	3
O=c1c2ccccc2[se]n1-c1ccccc1	62*	-3	-3	-1	15
O=c1[nH]c(O)c(/C=C2/C=CC(c3cc(Cl)ccc3Cl)=N2)c(=O)[nH]1	-4	-6	-58	19*	-6	APJ ag confirm=30
CCOP(=O)(OCC)C(NC(=O)c1cccc(C)c1)C(Cl)(Cl)Cl (configuration not stated)	5	-9	0	-5	-4
CC1(C)C[C@H]2C=C(C=O)[C@]3(C=O)C[C@]3(C)[C@H]2C1	4	-3	-26	31*	30	APJ ag confirm=33
C=C1C(=O)O[C@@H]2C[C@@H](C)[C@@H]3C4OC4C(=O)[C@@]3(C)[C@@H](O)[C@H]12 (some centres not stated)	42	34	42*	2	29	APJ antag conf=42
CS(=O)(=O)c1ccc(C2=C(CNC(=O)c3nccs3)[C@H]3CC[C@@H](C2)N3Cc2ccccc2)cc1	-1	5	.	.	.
O=C(Cn1c(=O)n(CC2CS2)c2ccccc21)N1CCCCCC1 (configuration not stated)	-9	-5	8	-5	62*
CN1CCN(C(=O)COc2ccc(Oc3ccccc3)cc2)CC1	-4	5	-19	-1	7
COc1ccccc1OP(=O)(Nc1ccc(Br)cc1)Oc1ccccc1OC	3	-1	-5	-3	7
SMILES	EBI2 antag	CXCR6 block	APJ antagonist	APJ ag	CCR6 antagonist	others
COc1ccc(C(=O)C2CCCN(CCO)C2)c(C)c1 (configuration not stated)	1	14	111*	-2	-3	APJ antag conf=26
COc1cc(/C=C/[N+](=O)[O-])ccc1OC(=O)c1cccnc1	-11	57*	59*	4	82*	APJ antag conf=72*;CXCR6 antag conf=63*
C=C1C(=O)OC2CC(C)C3C=CC(=O)C3(C)C(O)C12 (configuration not stated)	47*	29	.	.	47
CCCCCn1c(NC(=O)c2ccco2)c(C(=O)OCC)c2nc3ccccc3nc21	20	-4	49*	-10	38	APJ antag conf=28
CC1CCN(C(CC(=O)c2ccccc2)C(=O)c2ccccc2)CC1 (configuration not stated)	15	30	.	.	65*
COCCCNC(=O)c1c(N)n(Cc2ccco2)c2nc3ccccc3nc12	10	5	6	0	-3
Cc1cc(/C=C2\C(=O)NC(=O)N(c3ccc(Cl)cc3)C2=O)c(C)n1-c1sc2c(c1C#N)CCCC2	29	-9	7	4	-12
C=C1C(=O)O[C@@H]2C[C@@H](C)[C@@H]3C=CC(=O)[C@@]3(C)[C@@H](OC(=O)CC(=O)O[C@H]3[C@@H]4C(=C)C(=O)O[C@@H]4C[C@@H](C)[C@@H]4C=CC(=O)[C@]43C)[C@H]12	51*	92*	83*	-9	98*	APJ antag conf=115*;CXCR6 antag conf=100*
O=c1[nH]c(=O)n(-c2cccc3ccccc23)c(O)c1/C=N/N1CCCCC1	-1	5	9	0	3
O=C1C2CCN(CC2)C1Cc1ccccc1O (configuration not stated)	.	.	-3	-2	4
Cc1ccc(-n2c(O)c(/C=N/N3CCCCCC3)c(=O)[nH]c2=O)cc1C	-13	-2	-1	-3	-3
CC(C)N1CCC2(CC1)NC(CO)(CO)CO2	-3	-8	-7	0	0
COC(=O)C1=C(C(=O)OC)SC2(S1)C(C(=O)OC)=C(C(=O)OC)Sc1c2ssc1=O	-12	68*	.	.	86*	CXCR6 antag conf=56*
COCCNC(=O)c1c(N)n(CCC(C)C)c2nc3ccccc3nc12	20	-2	34	-11	14
CNc1ccc2oc(C[C@H]3O[C@@]4(CC[C@H]3C)O[C@H]([C@H](C)C(=O)c3ccc[nH]3)[C@H](C)C[C@H]4C)nc2c1C(=O)O	20	75*	65*	2	55*	APJ antag conf=61*;CXCR6 antag conf=69*
CC(C)CCn1c(N)c(C(=O)NCc2cccs2)c2nc3ccccc3nc21	16	1	55*	-13	-10	APJ antag conf=-3

Source: PubChem BioAssay (Sanford-Burnham Center for Chemical Genomics)
